Experimental data taken from ChEMBL document CHEMBL4371014, “Novel Allosteric Ligands of γ-Aminobutyric Acid Transporter 1 (GAT1) by MS Based Screening of Pseudostatic Hydrazone Libraries” (J Med Chem, 2018).

What was measured:
[1] = target: T1, Sodium- and chloride-dependent GABA transporter 1 (Mus musculus, UniProt P31648); assay: Inhibition of NO711 binding to mouse GAT1 expressed in HEK293 cell membranes assessed as residual binding preincubated for 4 hrs followed by NO711 addition and measured after 40 mins by LC-ESI-MS/MS analysis
Outline: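 Pseudostatic hydrazone libraries were generated with mouse GAT1 present. Each held eight aldehydes (1.0 µM each) plus hydrazine (200 µM), incubated 4 h. NO711 marker was added directly for a further 40 min. Bound marker was released and quantified by LC-ESI-MS/MS as % remaining specific binding, four replicates (means±SD).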

[2] = target: T1, Sodium- and chloride-dependent GABA transporter 1; assay: Inhibition of mouse GAT1 expressed in HEK293 cells assessed as reduction in [3H]GABA uptake preincubated for 25 mins followed by [3H]GABA addition and measured after 4 mins by liquid scintillation counting method; assay type: cell-based
GABA transporter 4 = target: T2, GABA transporter 4 (Mus musculus, UniProt P31650); assay: Inhibition of mouse GAT4 expressed in HEK293 cells assessed as reduction in [3H]GABA uptake preincubated for 25 mins followed by [3H]GABA addition and measured after 4 mins by liquid scintillation counting method; assay type: cell-based
T2 sequence (P31650 whole entry): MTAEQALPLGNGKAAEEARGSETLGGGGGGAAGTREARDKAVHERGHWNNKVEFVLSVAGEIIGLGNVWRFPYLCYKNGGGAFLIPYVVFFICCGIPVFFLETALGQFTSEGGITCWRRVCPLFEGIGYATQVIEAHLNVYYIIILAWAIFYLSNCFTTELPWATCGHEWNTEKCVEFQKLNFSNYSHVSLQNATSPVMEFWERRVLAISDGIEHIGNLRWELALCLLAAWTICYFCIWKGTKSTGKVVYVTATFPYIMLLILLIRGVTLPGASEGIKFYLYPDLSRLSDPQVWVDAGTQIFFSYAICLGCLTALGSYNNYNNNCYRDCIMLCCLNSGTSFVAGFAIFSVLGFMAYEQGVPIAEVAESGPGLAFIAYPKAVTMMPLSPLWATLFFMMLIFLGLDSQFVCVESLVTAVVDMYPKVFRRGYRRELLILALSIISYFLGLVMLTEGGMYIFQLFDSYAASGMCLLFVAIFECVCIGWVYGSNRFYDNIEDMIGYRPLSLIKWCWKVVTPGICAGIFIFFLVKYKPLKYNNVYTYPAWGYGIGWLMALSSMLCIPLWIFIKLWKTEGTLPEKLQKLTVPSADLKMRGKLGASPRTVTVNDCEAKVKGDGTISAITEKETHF

[3] = target: T3, Sodium- and chloride-dependent GABA transporter 1 (Homo sapiens, UniProt P30531); assay: Inhibition of NO711 binding to human GAT1 expressed in COS cell membranes by LC-ESI-MS/MS analysis
T3 sequence (P30531 whole entry): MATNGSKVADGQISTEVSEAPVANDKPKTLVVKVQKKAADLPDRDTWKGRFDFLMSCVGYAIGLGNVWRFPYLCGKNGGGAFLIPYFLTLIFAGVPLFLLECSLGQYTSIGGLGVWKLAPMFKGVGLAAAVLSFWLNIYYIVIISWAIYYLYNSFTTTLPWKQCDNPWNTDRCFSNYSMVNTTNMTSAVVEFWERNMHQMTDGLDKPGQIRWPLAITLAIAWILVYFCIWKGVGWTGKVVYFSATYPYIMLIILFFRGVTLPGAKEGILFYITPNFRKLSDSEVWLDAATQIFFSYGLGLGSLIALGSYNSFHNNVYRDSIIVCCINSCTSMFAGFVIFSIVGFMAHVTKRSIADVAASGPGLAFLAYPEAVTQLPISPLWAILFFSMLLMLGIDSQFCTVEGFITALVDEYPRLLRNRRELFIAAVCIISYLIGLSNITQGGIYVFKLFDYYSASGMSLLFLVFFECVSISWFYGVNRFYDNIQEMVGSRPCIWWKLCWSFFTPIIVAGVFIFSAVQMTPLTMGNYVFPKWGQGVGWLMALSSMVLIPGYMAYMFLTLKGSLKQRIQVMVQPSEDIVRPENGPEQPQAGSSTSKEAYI

[4] = target: T3, Sodium- and chloride-dependent GABA transporter 1; assay: Inhibition of NO711 binding to human GAT1 expressed in COS cell membranes preincubated for 25 mins by LC-ESI-MS/MS analysis

Row | SMILES | Ki [1] [µM] | IC50 [2] [µM] | IC50 (GABA transporter 4) [µM] | IC50 [3] [µM] | IC50 [4] [µM]
1 | O=C(O)[C@H]1CNC[C@@H](CN/N=C/c2ccc(-c3ccc(Cl)cc3[N+](=O)[O-])o2)C1 (racemic) | 1.48 |  |  |  | 
2 | O=C(O)[C@H]1CNC[C@@H](CN/N=C/c2ccc(-c3ccccc3C(F)(F)F)o2)C1 (racemic) | 2.29 |  |  |  | 
3 | O=C(O)[C@H]1CNC[C@@H](CN/N=C/c2cccc(Oc3ccccc3)c2)C1 (racemic) | 0.955 |  |  |  | 
4 | O=C(O)[C@H]1CNC[C@@H](CN/N=C/c2ccc(-c3ccccc3Br)o2)C1 (racemic) | 1.45 |  |  |  | 
5 | O=C(O)[C@H]1CNC[C@@H](CN/N=C/c2cnc(-c3ccc4ccccc4c3)nc2)C1 (racemic) | 0.933 |  |  |  | 
6 | O=C(O)[C@H]1CNC[C@@H](CN/N=C/c2ccc(-c3ccc(F)c(C(F)(F)F)c3)o2)C1 (racemic) | 1.26 |  |  |  | 
7 | O=C(O)[C@H]1CNC[C@@H](CN/N=C/c2ccc(-c3cccc(Cl)c3)o2)C1 (racemic) | 1.86 |  |  |  | 
8 | O=C(O)[C@H]1CNC[C@@H](CN/N=C/c2ccc(-c3ccccc3Cl)o2)C1 (racemic) | 1.23 |  |  |  | 

Stronger by Ki [1], values ahead:

Row | Ki [1] [µM] | IC50 [2] [µM] | IC50 (GABA transporter 4) [µM] | IC50 [3] [µM] | IC50 [4] [µM] | SMILES
9 | 0.708 |  |  |  |  | O=C(O)[C@H]1CNC[C@@H](CN/N=C/c2ccc(-c3cccc(C(F)(F)F)c3)o2)C1 (racemic)
10 | 0.646 |  |  |  |  | O=C(O)[C@H]1CNC[C@@H](CN/N=C/c2ccc(-c3ccc(Cl)cc3Cl)o2)C1 (racemic)
11 | 0.617 | 44.7 | 41.7 | 26.9 to 170 | 30.9 to 135 | O=C(O)[C@H]1CNC[C@@H](CCN/N=C/c2ccc(-c3ccc(C(F)(F)F)cc3Cl)o2)C1 (racemic)
12 | 0.479 | 35.5 | 15.1 | 26.9 to 170 | 30.9 to 135 | O=C(O)[C@H]1CNC[C@@H](CCN/N=C/c2ccc(-c3ccc(Cl)cc3Cl)o2)C1 (racemic)
13 | 0.468 | 81.3 |  | 26.9 to 170 | 30.9 to 135 | O=C(O)[C@H]1CNC[C@@H](CN/N=C/c2ccc(-c3cc(C(F)(F)F)ccc3Cl)o2)C1 (racemic)
14 | 0.447 | 41.7 |  | 26.9 to 170 | 30.9 to 135 | O=C(O)[C@H]1CNC[C@@H](CN/N=C/c2ccc(-c3ccc(C(F)(F)F)cc3Cl)o2)C1 (racemic)
15 | 0.245 |  |  | 26.9 to 170 | 135 | O=C(O)[C@H]1CNC[C@@H](CN/N=C/c2ccc(-c3cc(C(F)(F)F)cc(C(F)(F)F)c3)o2)C1 (racemic)
16 | 0.214 | 22.9 | 75.9 | 26.9 to 170 | 42.7 | O=C(O)[C@H]1CNC[C@@H](CN/N=C/c2ccc(-c3cccc4ccccc34)o2)C1 (racemic)
17 | 0.0275 |  |  |  |  | Cc1ccsc1C(=CCCN1CCC[C@@H](C(=O)O)C1)c1sccc1C [TIAGABINE]
